This data set is described as follows: Toxicity liver stage against HepG2, at 10uM. Also noted: test concentration 10 uM, cell line HepG2-A16-CD81EGFP. The format is cell-based. The following applies: human, HepG2-A16-CD81EGFP cells; read-out: INHIBITION
A digest of the protocol:
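Uninfected HepG2-A16-CD81EGFP cells, 3 × 10^3 per well, 1536-well, plated on prespotted compound at 10 μM final, parasite-free screening media added to match infected plates; puromycin 10 μM positive, DMSO 0.5% negative; run in parallel with 48 h PbLuc assay at 37 °C, 5% CO2; viability by CellTiter-Glo luminescence, normalized to controls.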

On to `O=C(CCn1cccn1)NCCOc1cccc(Cl)c1`, for which the cytotoxicity at 10 µM was -2.48%.
The value for `Cc1nccc(N2CCCC(c3nnc(Cn4ccnc4C)n3C)C2)n1` (stereo unspecified) was -2.04%; that for `COCCN(CCOC)C(=O)c1cn(C(C)(C)C)c2ncccc12` was -1.14%; that for `Fc1ccc2c(C3=CCN(Cc4nnc(C5CCC5)o4)CC3)c[nH]c2c1` was -0.302%.
The figure for `CCN1CCC2(CN(C(=O)N(C)C)CC23CCN(CC2CC2)CC3)C1=O` (stereo unspecified) is 0.199%.
As for `c1ccc([C@@H]2CN(Cc3cccnc3)C[C@H]2c2cc[nH]n2)cc1`, the cytotoxicity at 10 µM was -4.24%.
As to `Cc1nc(S(=O)(=O)N2CCCCc3ccccc32)cn1C`, the cytotoxicity at 10 µM is -2.38%.
Turning to `COC(=O)CCCn1ccnc1C(C)c1ccccc1` (stereo unspecified), the cytotoxicity at 10 µM was -6.73%.
The value for `CN(C)c1ncccc1CNS(=O)(=O)c1cc(F)ccc1F` was 5.67%; that for `OCCn1cc(CN2CCN(CCOCC(F)(F)F)CC2)cn1` was -10.7%.
The value for `O=C(O)c1nnn(-c2ccc(F)c(F)c2)c1-c1ccncc1` was 3.72%.
The value for `CN(Cc1cccc(F)c1)C(=O)CN1CCOC(Cn2cccn2)C1` (stereo unspecified) was -8.21%.
Turning to `CN(C)CCN1C(=O)CCCC12CCCN(C(=O)c1ccncc1)C2` (stereo unspecified), the cytotoxicity at 10 µM is -1.31%.
The value for `COCc1noc(Cn2c(=O)[nH]c3ccccc32)n1` was 4.84%.
The value for `O=C(NC[C@H]1CCCC[C@H]1O)c1cccc2[nH]c(-c3cccs3)nc12` was -6.95%.
In the case of `CC(NC(=O)NCCCn1ccnc1)c1ccc2c(c1)CCC(=O)N2` (stereo unspecified), the cytotoxicity at 10 µM was -4.74%.
With `Cn1cc2c(n1)C(CNCC1CCOCC1)OCC2` (stereo unspecified), the cytotoxicity at 10 µM amounted to 6.86%.
Consider `N#Cc1cccc(Cl)c1NCCc1n[nH]c(=O)[nH]1`, for which the cytotoxicity at 10 µM is 60.1%.
The figure for `CC(C)=CCN1C[C@@H]2CC[C@H]1CN(C(=O)c1ccc3c(c1)OCO3)C2` is -0.988%; for `CN(CC1CN(CCn2cc(C#N)cn2)CCO1)c1cccnn1` (stereo unspecified) it is 1.85%.
The figure for `Cc1cn(Cc2nc(CC(C)C)nn2-c2ccccn2)c(=O)[nH]c1=O` is -8.66%.
In the case of `O=C(CSC1CCc2ccccc2NC1=O)NCc1cccs1` (stereo unspecified), the cytotoxicity at 10 µM is -2%.
The figure for `Cc1cnn(CCNCC(O)COc2ccc(Cl)cc2)c1` (stereo unspecified) is -12.6%; for `COc1ccc(OC)c(Nc2nc3c(C)nn(C)c3c(=O)n2C)c1` it is -2.73%; for `Cc1ccccc1C(CNc1ncnc2c1CCNCC2)N(C)C` (stereo unspecified) it is 21.5%.
The value for `Cc1ccc(-c2ccccc2CC2(C(=O)NC(C)C)CCCNC2)cc1` (stereo unspecified) was 2.73%; that for `COc1cc(CN2CCC(O)(c3ccc(C)cn3)CC2)cc(Cl)c1OC` was -132%.
The value for `CN1CCN(Cc2cn3c(n2)CN(C(=O)N2CCCC2)CC3)CC1` was 3.23%; that for `CC(=O)N(Cc1ncc(C)o1)C1CCN(Cc2ccncc2Cl)C1` (stereo unspecified) was 3.68%; that for `Cc1cccc(CNCc2c(C(C)C)nn(C)c2N2CCOCC2)n1` was -9.4%.
Consider `Cc1ccc(CNCc2nccn2C)c(OCC2CC2)c1`, for which the cytotoxicity at 10 µM is -4.52%.
The figure for `COCCNC(=O)N1CCN(C(C)C(=O)NC(C)C)CC1` (stereo unspecified) is 10.6%.
The figure for `O=C(Cc1nc(-c2ccncc2)n[nH]1)NCCCN1CCOCC1` is -1.8%; for `Cc1cc(CNC(=O)CCc2c(C)nc3cc(O)nn3c2C)no1` it is -3.27%; for `CNc1cc(C2CCCN2C(=O)c2ccc(=O)[nH]n2)ccn1` (stereo unspecified) it is -5.04%.
For the compound `CC(Cn1cccn1)NCC(=O)NC1(C#N)CCCCC1` (stereo unspecified), the cytotoxicity at 10 µM was -3.6%.
The figure for `Cc1cccc(-c2noc(Cn3nc(C(N)=O)ccc3=O)n2)c1` is -1.15%; for `CCCc1n[nH]c(C2CN(CCn3cccn3)CCO2)n1` (stereo unspecified) it is -11.3%.
The value for `COc1ncccc1C(=O)Nc1cccc(C[S+](C)[O-])c1C` (stereo unspecified) was 2.28%.
The value for `Cc1ccnc(OCC(=O)N2CCN(c3ncccn3)CC2)n1` was -0.849%; that for `Cc1nc(CN2CCC3(CCN(Cc4cnn(C)c4)CC3)C2=O)cs1` was 2.34%; that for `Nc1ncc(-c2ccc(Cl)cc2)c(C2CCCNC2)n1` (stereo unspecified) was -7.64%.
With `Cc1cc(NC(=O)c2ccc(F)cc2Br)n(C)n1`, the cytotoxicity at 10 µM is -3.12%.
The figure for `OCCCN1CCCC1c1cccc(Br)c1` (stereo unspecified) is 5.71%; for `Cc1cc(C(=O)NCCC2CCN(C)CC2)ccc1N(C)S(C)(=O)=O` it is 5.82%; for `Cc1cccc(-c2nc(CN3CCc4cncnc4C3)no2)c1` it is -10.4%.
The figure for `COc1c(CNCCNC(=O)c2ccc(C)c(F)c2)c(C)nn1C` is -3.33%; for `CCCc1n[nH]c(C2CN(C(=O)CCCn3ccnc3)CCO2)n1` (stereo unspecified) it is -5.39%.
The value for `O=C1CCC2(CCN(Cc3cc(F)ccc3Cl)CC2)CN1C1CCCC1` was 53.1%; that for `Cc1nc[nH]c1CN(Cc1ccccc1)Cc1nccs1` was 2.14%; that for `Cc1nc(CN2CCCn3cnc(COC(C)C)c3C2)cs1` was -73.4%.
With `CC(C)(C)C(=O)NCC(=O)NCCc1nc(C(F)(F)F)cs1`, the cytotoxicity at 10 µM came out at 6.16%.
For `COc1ccc(CN2C[C@H]3C[C@H](CN(C)C)O[C@H]3C2)cc1`, the cytotoxicity at 10 µM is -7.4%.
The value for `Cn1cc(C(=O)N2CC[C@@H]3[C@@H]2CCN3c2ccccn2)cn1` was -0.0807%; that for `CNC(=O)C(C)CNC(=O)c1coc(COc2cccc(F)c2F)n1` (stereo unspecified) was 5.21%; that for `CCc1[nH]ncc1C(=O)N1CCCC(n2cc(C)cn2)C1` (stereo unspecified) was -11.4%.
The figure for `O=C(c1ccc2ccccc2n1)N1CCC2(CCN2c2ncccn2)C1` (stereo unspecified) is -114%; for `O=C(NCc1cccc2cccnc12)N1CCC(n2cncn2)CC1` it is 0.722%.
The value for `COc1ccc(C(=O)N2CCC3(CCC(=O)N(C(C)C)C3)CC2)cc1C` was -3.47%; that for `CCOc1ccc(-n2ccc3nc(N4CCCC4)ncc3c2=O)cc1` was -1.19%; that for `Cc1cnn(CC2CCCN2CC(=O)N(C)CCC#N)c1` (stereo unspecified) was 7%.
Turning to `O=C(C(CNCc1cccnc1)c1ccccc1)N1CCOCC1` (stereo unspecified), the cytotoxicity at 10 µM was determined as 2.49%.
The figure for `O=C(NCc1cccc(F)c1)N1CCC2(CC(=O)N(c3ccsc3)C2)C1` (stereo unspecified) is -10%; for `Cc1nc(-c2cccc(C(=O)N(C)C)c2)cs1` it is 1.77%; for `CN1CCN(c2ccncc2S(=O)(=O)N2CCCCC2)CC1` it is -6.84%.
The figure for `CC(C)NC(=O)CN(C)C1CCN(c2ccc(Cl)cn2)CC1` is 3.5%; for `OC1(CNc2ccccc2)CCNCC1` it is -1.9%.
The value for `CC(C)OCCCNC(=O)CN1CCN(c2nccs2)C(C)C1` (stereo unspecified) was 1.4%.
Turning to `COc1ccccc1N1CCN(Cc2cnc3c(c2)c(C)nn3C)CC1`, the cytotoxicity at 10 µM is -0.949%.
The figure for `O=C([C@H]1COC[C@H]2CN(C3CCOCC3)C[C@H]21)N1CCCCO1` is 5.22%; for `Cc1noc(C2CCC3(CCN(C(=O)c4cc(C5CC5)on4)CC3)O2)n1` (stereo unspecified) it is 3.1%.
The value for `Cc1ccc(=O)n(CC(=O)N2CCCC(c3nc(C)c(C)s3)C2)n1` (stereo unspecified) was -3.06%.
The figure for `Cc1nn(C)c(C)c1CN(C)C(=O)c1cc(NC(=O)C2CC2)n(C)n1` is 3.38%; for `CCN(c1ccc(C(=O)N2CCCCC2)cc1)S(=O)(=O)CC` it is 1.85%; for `CC(C)N1c2sc(-c3ccsc3)nc2CC1C(=O)NC1CCCC1` (stereo unspecified) it is 9.1%.
As to `Cc1nc(CN(Cc2ccncc2)C2CCN(C)CC2)cs1`, the cytotoxicity at 10 µM was -2.56%.
The value for `CC1=NN(c2ccc(C(=O)OCCNC(=O)c3ccncc3)cc2)CC1` was -3.62%; that for `CN(Cc1ccncc1)C1COC2(CCN(Cc3nccn3C)CC2)C1` (stereo unspecified) was -98.7%.
The value for `CC(NCc1cnc(N2CCOCC2)nc1)c1ccc(Cl)s1` (stereo unspecified) was -4.9%; that for `CC(C)c1n[nH]c(C2CN(C(=O)c3cc(Cl)c[nH]3)CCO2)n1` (stereo unspecified) was -5.64%; that for `CC(C)Cc1noc(CN2CCCC(Cn3cncn3)C2)n1` (stereo unspecified) was -2.6%.
The figure for `Cc1cccc(CC(=O)NS(=O)(=O)c2ccc(F)c(F)c2)c1` is -5.23%; for `COC(=O)c1ccc(NC(C)c2ccc3c(c2)NC(=O)CO3)nn1` (stereo unspecified) it is -4.75%.
Consider `CN(C)S(=O)(=O)Nc1ccc(Oc2ccc3c(c2)OCO3)cc1`, for which the cytotoxicity at 10 µM turned out to be 1.43%.
The figure for `O=C(NCCc1coc(-c2ccc(F)cc2)n1)NCC1CCOC1` (stereo unspecified) is -1.94%.
The value for `O=C(C1CCCC1)N1CCO[C@H]2[C@H](OCC3CCOCC3)CC[C@@H]21` was 5.05%; that for `Cn1cc(C(=O)N2CCOc3cc(F)ccc32)ccc1=O` was -2.55%; that for `COCCN(CC1CC1)c1nc(CCN)nc2sc(C)c(C)c12` was 0.956%.
Consider `CCn1cnnc1CNC(=O)N1CCOC(c2ccc(Cl)cc2)C1` (stereo unspecified), for which the cytotoxicity at 10 µM was 4.13%.
The figure for `COC(=O)N1C[C@@H]2CC[C@H]1CN(Cc1ccncc1)C2` is -10%.
The figure for `COCCC1(CO)CCCN(C(=O)c2cc(C#N)c(=O)[nH]c2C)C1` (stereo unspecified) is -37.7%.
The figure for `O=C(NC1COC2(CCN(CC3CCC3)CC2)C1)c1ccccn1` (stereo unspecified) is -1.95%; for `COc1ccc(-c2n[nH]cc2CN(C)Cc2nonc2C)c(F)c1` it is -6.46%; for `CCN(Cc1ccccc1C)S(C)(=O)=O` it is 9.23%.
In the case of `CC1(c2ccc(Br)cc2)CC(=O)N(CCC#N)C1=O` (stereo unspecified), the cytotoxicity at 10 µM stood at 0.923%.
The value for `COc1ccc(CN2CCC3(CCCN(c4ncc(F)cn4)C3)C2)cc1` (stereo unspecified) was 62.8%.

Source of the values: ChEMBL document CHEMBL4513216, “Probing the Open Global Health Chemical Diversity Library for Multistage-Active Starting Points for Next-Generation Antimalarials” (ACS Infect Dis, 2020).
